Measured values as given in ChEMBL document CHEMBL1143649, “New clerodane diterpenoids from Laetia procera (Poepp.) Eichler (Flacourtiaceae), with antiplasmodial and antileishmanial activities” (Bioorg Med Chem Lett, 2005).

Experiments:
MCF7 [1] = assay: Cytotoxic activity against human MCF-7 cells; assay type: cell-based
MCF7 [2] = assay: Ratio of cytotoxic activity against human MCF-7 cells to that of antiplasmodial activity against Plasmodium falciparum FcB1; assay type: functional
In short: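 Cytotoxic activity on the MCF7 human tumour line divided by antiplasmodial activity on P. falciparum FcB1.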

Plasmodium falciparum [3] = assay: Antiplasmodial activity for Plasmodium falciparum F32; assay type: functional
In short: (§1)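 Tested against P. falciparum strains FcB1 and F32, with chloroquine as the positive control. Values are means ± SD from independent experiments.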

Plasmodium falciparum [4] = assay: Antiplasmodial activity for Plasmodium falciparum FcB1; assay type: functional; in short: as §1
Leishmania amazonensis [5] = assay: Antileishmanial activity against leishmania amazonensis promastigotes stage; assay type: functional
Leishmania amazonensis [6] = assay: Antileishmanial activity against leishmania amazonensis axenic amastigotes stage; assay type: functional

Row | SMILES | Activity (MCF7 [1]) [µM] | Ratio (MCF7 [2]) | Activity (Plasmodium falciparum [3]) [µM] | Activity (Plasmodium falciparum [4]) [µM] | Activity (Leishmania amazonensis [5]) [µM] | Activity (Leishmania amazonensis [6]) [µM]
1 | CCCCCCCC/C=C\CCCCCC[C@@H]1C(=O)O[C@@H](C)[C@H]1O | 65.9 | 2.1 | 57.6 | 27.5 | 111 | 129
2 | CCN(CC)CCCC(C)Nc1ccnc2cc(Cl)ccc12 (configuration not stated) [CHLOROQUINE] |  |  | 0.06 | 0.145 |  | 
3 | C=C/C(C)=C/C[C@]1(C)[C@H](C)C[C@H](O)[C@@]23C(=C[C@@H](OC(=O)C(C)CC)C[C@@H]12)C(OC(C)=O)OC3OC(C)=O (some centres not stated) | 0.85 | 1.3 | 0.57 | 0.59 | 11 | 10.5
4 | C=C/C(C)=C/C[C@]1(C)[C@H](C)C[C@H](O)[C@@]23C(=C[C@H](OC(=O)C(C)CC)C[C@@H]12)C(OC(C)=O)OC3OC(C)=O (some centres not stated) | 1.54 | 2.2 | 0.62 | 0.54 | 11.1 | 5.98
5 | C=C/C(C)=C/C[C@]1(C)[C@H](C)C[C@H](OC)[C@@]2(C=O)C(C=O)=C[C@H](OC(=O)C(C)CC)C[C@@H]12 (some centres not stated) | 9.6 | 2.7 | 6.04 | 3.79 | 50.9 | 30.3
6 | COc1cccc2c1C(=O)c1c(O)c3c(c(O)c1C2=O)C[C@@](O)(C(=O)CO)C[C@@H]3O[C@H]1C[C@H](N)[C@H](O)[C@H](C)O1 [DOXORUBICIN] | 0.4 |  |  |  |  | 
7 | C=C/C(C)=C/C[C@]1(C)[C@H](C)C[C@H](OC(=O)c2ccccc2)[C@@]23C(=C[C@H](OC(=O)C(C)CC)C[C@@H]12)C(OC(C)=O)OC3OC(C)=O (some centres not stated) | 27.3 | 4.6 | 4.66 | 5.35 | >200 | >200
8 | C=C/C(C)=C/C[C@]1(C)[C@H](C)C[C@H](OC(=O)c2ccccc2)[C@@]23C(=C[C@H](OC(=O)C(C)C)C[C@@H]12)C(OC(C)=O)OC3OC(C)=O (some centres not stated) | 17.8 | 3.1 | 4.44 | 6.08 | >200 | >200
9 | C[C@@H]1[C@H](O)[C@@H](C)/C=C/C=C/C=C/C=C/C=C/C=C/C=C/[C@H](O[C@@H]2O[C@H](C)[C@@H](O)[C@H](N)[C@@H]2O)C[C@@H]2O[C@](O)(C[C@@H](O)C[C@@H](O)[C@H](O)CC[C@@H](O)C[C@@H](O)CC(=O)O[C@H]1C)C[C@H](O)[C@H]2C(=O)O [AMPHOTERICIN B] |  |  |  |  | 0.3 | 0.3
10 | C=C/C(C)=C/C[C@]1(C)[C@H](C)C[C@H](OC)[C@@]23C(=C[C@H](OC(=O)C(C)CC)C[C@@H]12)C(OC(C)=O)OC3OC(C)=O (some centres not stated) | 4.38 | 6.8 | 0.58 | 0.66 | 10.9 | 47.4
